Source: PubChem BioAssay (several laboratories)
In the library only some 4.1% were active in any assay of this set; here they are far more common.
T cruzi repl: inhibitors of intracellular T. cruzi growth, primary screen, luminescence, NIH3T3 host cells; AID 1885, 2009; inhibition, % (no concentration beside the values); hit rate 1.4% among 300,000; T. cruzi beta-gal in NIH3T3, 90 h;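 active means mean inhibition across valid replicates above about 55%, limit read from the data; inconclusive means mean below that limit but half or more replicates reach it; inactive means mean below it, under half of replicates reach it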;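 further: signal also drops with host cell toxicity which is not excluded here; higher percent means less beta-gal luminescence so fewer parasites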
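Assay system: NIH/3T3 fibroblasts plus reporter T. cruzi. Amount: NIH/3T3 cells, 5,000 per well. Buffer or medium: DMEM, 2% fetal bovine serum. Doses: compound pinned at 50 nL/well, DMSO. Schedule: ≥90 h infection period, 3 h prior cell attachment. Signal: luminescent β-galactosidase signal after 60 min lysis. Read-out: parasite load inhibition, %.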
MEKK2wt PB1 HTS: modulators of MEK5 binding to wildtype MEKK2, primary screen, biochemical, multiplex bead flow cytometry, Alexa488-MEK5; Mitogen-activated protein kinase kinase kinase 2 (Homo sapiens), Q9Y2U5; Alexa488-MEK5 binding to MEKK2 WT; actives lie on both sides; binding response (% of control), % at 10 µM; hit rate 1.1% among 290,000; AID 1531, 2009; in the data active means binding response below about 67% or above about 130%; inconclusive means no clear call, values can overlap the other calls; inactive means in between
FID counter: compounds displacing fluorescent DNA intercalator, primary screen, artefact control for HCV NS3 helicase inhibitor project, biochemical, FID fluorescence; DNA fluorescent intercalator displacement; inhibition, % at 7.9 µM; hit rate 0.17% among 290,000; in the data active means inhibition above about 37%;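 further: higher means more ethidium bromide displaced from hairpin DNA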
MEKK2 mut-MEK5: MEK5 binding signal on mutant MEKK2 PB1, primary screen, biochemical, multiplex bead flow cytometry, Alexa488-MEK5 | Alexa488-MEK5 binding to MEKK2 mutant | percent response, % at 10 µM | hit rate 0.35% among 290,000; in the data active means percent response above about 24%, passing the limit was not always enough
NS3 helicase inh: inhibitors of HCV NS3 helicase, primary screen, biochemical, Cy5 molecular beacon fluorescence; inhibition, % at 10.9 µM; AID 1800, 2009; NS3 helicase DNA unwinding; hit rate 0.56% among 290,000; Hepatitis C virus NS3 helicase;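 active means inhibition above the mean of all tested compounds plus 3 SD, set per campaign, cut at about 35% in these data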
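test system = hepatitis C virus NS3 helicase domain fragment enzyme | reagent = annealed dual-labelled DNA beacon duplex, ATP-started | times = 1 h at 25 °C | detection = Cy5 fluorescence, 0 and 60 min reads | read-out basis = percent inhibition from t60/t0 fluorescence ratio | control set = DMSO and thioflavine S | replication = one well per compound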
MEKK3 PB1 HTS: modulators of MEKK3-MEK5 PB1 binding, primary screen, biochemical, wildtype MEKK3, multiplex bead flow cytometry, Alexa488-MEK5. Mitogen-activated protein kinase kinase kinase 3 (Homo sapiens), Q99759. bead-based flow cytometry, Alexa488-MEK5 binding to MEKK3; actives lie on both sides; 0 = blocked by unlabeled MEK5, 100 = vehicle. binding response (% of control), % at 10 µM. hit rate 1.4% among 290,000. AID 1529, 2009;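 active means binding response more than 3 SD above or below the average of its plate-row segment, actives on both sides; inconclusive means wells at one plate position flagged as instrument error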;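 further: Alexa488 bead fluorescence after subtracting the streptavidin-only scavenger bead signal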
Target sequence (Q99759 whole entry, looked up): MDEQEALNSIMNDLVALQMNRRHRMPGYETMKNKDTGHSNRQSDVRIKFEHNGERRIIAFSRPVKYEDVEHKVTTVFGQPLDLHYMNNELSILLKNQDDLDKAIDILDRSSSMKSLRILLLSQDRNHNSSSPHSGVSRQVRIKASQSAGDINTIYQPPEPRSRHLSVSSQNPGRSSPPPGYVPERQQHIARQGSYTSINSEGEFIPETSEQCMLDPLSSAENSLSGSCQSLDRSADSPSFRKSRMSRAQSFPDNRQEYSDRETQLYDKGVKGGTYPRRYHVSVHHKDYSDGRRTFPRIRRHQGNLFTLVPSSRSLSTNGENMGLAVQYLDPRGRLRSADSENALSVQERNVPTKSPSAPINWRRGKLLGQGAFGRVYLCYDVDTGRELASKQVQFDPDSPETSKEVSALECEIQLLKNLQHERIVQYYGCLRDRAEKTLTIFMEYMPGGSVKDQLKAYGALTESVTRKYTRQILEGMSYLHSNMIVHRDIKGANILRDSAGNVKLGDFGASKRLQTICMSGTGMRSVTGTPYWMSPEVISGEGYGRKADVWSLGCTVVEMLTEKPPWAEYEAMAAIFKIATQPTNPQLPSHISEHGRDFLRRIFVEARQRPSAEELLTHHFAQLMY
Each line names hits and unclear results; the compound was inactive in the other large screens; [ ] = another dose, or the depositor's remark.

Cc1cccc2nc(-c3cccnc3)c(NCCC(C)C)n12	MEKK2wt PB1 HTS -11
COc1cc(Br)c(/C=C/c2ccc3cccc(O)c3n2)cc1OC	T cruzi repl 57.0
C#CCOCCOCCOCCNc1nc(N2CCN(C(=O)[C@H]([C@@H](C)CC)n3cc([C@@H](N)CO)nn3)CC2)nc(N2CCN(C(=O)[C@H](CCCCN)n3cc([C@@H](N)CC(C)C)nn3)CC2)n1	FID counter 42.8
Cc1ccc(N=c2c([N+](=O)[O-])nn(-c3ccc(Cl)cc3)n2O)cc1C	T cruzi repl 58.8
COc1ccc(/C=C2/CCc3ccccc3C2=O)cc1CN1CCOCC1	T cruzi repl 57
OCCN1CCN(c2nc(NCc3ccco3)c3ccccc3n2)CC1	none
O=C(COc1ccc2ccccc2c1)Nc1ccc(Br)cc1C(=O)O	none
Cc1cccc(CN2C(=O)c3ccccc3S(=O)(=O)c3ccc(C(=O)NCCCN4CCCC4)cc32)c1	MEKK2wt PB1 HTS 141
Cc1c(/C=N/NC(=O)CNc2ccccc2)c2ccccn2c1C(=O)c1ccc(Cl)cc1	none
O=[N+]([O-])c1ccc(-c2ccc(/C=N/Nc3nc(NCc4ccccc4)nc(N4CCOCC4)n3)o2)cc1	MEKK2wt PB1 HTS 14
Cc1cc(C)c(S(=O)(=O)c2ccccc2Cl)c(Cl)n1	T cruzi repl 54.9
Oc1c(N=NC(=S)Nc2ccccc2F)c2ccccc2n1Cc1cccc(Cl)c1	T cruzi repl 57
CC1CCCN(CCCNC(=O)c2ccc3c(c2)N(Cc2ccccc2F)C(=O)c2ccccc2S3(=O)=O)C1 (stereo unspecified)	MEKK2wt PB1 HTS 136
CC(C)C(NC(=O)c1ccc(C(C)(C)C)cc1)C(=O)NCC(c1ccccc1)N(C)C (stereo unspecified)	FID counter 36.8
C=CCN1C=C2C(=O)C(C)(OC(=O)CCC(=O)OC)C(=O)C(Br)=C2C=C1c1ccc(OC)cc1 (stereo unspecified)	MEKK2wt PB1 HTS -3.0 (no result: FID counter, NS3 helicase inh)
CC(=O)CCC(=O)OCC(=O)c1ccc(C(F)(F)F)cc1	none
CC(=O)N1CCC(=NNC(=O)CSc2cc(C)c(Br)cc2C)CC1	none
CSCCCN1CCCC(CO)(Cc2ccccc2F)C1 (stereo unspecified)	none
COc1ccc(/C=C2\N=C3CCCCCN3C2=O)cc1OC	none
CC(C(=O)Nc1ccccc1C(=O)O)n1c(C(F)(F)F)nc2ccccc21 (stereo unspecified)	T cruzi repl 71
O/N=C/c1ccc2cccc(OCc3ccccc3)c2n1	none
c1ccc(CN2CCCC3(CCCN(Cc4nc(COc5ccccc5)no4)C3)C2)cc1 (stereo unspecified)	T cruzi repl 61
CCCCn1c(NC(=O)c2ccccc2)c(C#N)c2nc3ccccc3nc21	NS3 helicase inh 40 (no result: T cruzi repl, MEKK2wt PB1 HTS, MEKK2 mut-MEK5, MEKK3 PB1 HTS)
Cc1ccc(C(=O)CNc2ccc(C)c(Cl)c2)cc1	none
Cc1cccc2c(N)c3c(nc12)CCCC3 (tested in a mixture with another compound)	none (no result: T cruzi repl)
CCN(c1ccccc1)S(=O)(=O)c1ccc(Cl)c(NC(=O)CSc2ncn[nH]2)c1	none
O=C(Nc1ccccc1F)Nc1cccnc1Cl	none (no result: MEKK2wt PB1 HTS, FID counter, MEKK2 mut-MEK5, NS3 helicase inh, MEKK3 PB1 HTS)
CN(C)CCN(C(=O)c1ccc2c(c1)OCCO2)c1nc2ccc(Cl)cc2s1	T cruzi repl 56.7
CCCCCNC(=O)Cc1ccc(S(=O)(=O)N2CCOCC2)s1	none (no result: MEKK2wt PB1 HTS, FID counter, MEKK2 mut-MEK5, NS3 helicase inh, MEKK3 PB1 HTS)
CCc1ccc2oc(C(=O)NCC(c3ccc(OC)cc3)N3CCCCC3)c(C)c2c1 (stereo unspecified)	MEKK2 mut-MEK5 26
CCn1nc(C)c(CN2CCC(n3nccc3NC(=O)c3ccc4c(c3)OCO4)CC2)c1C	none
